The list is not random: actives were taken first. Their share in the collection is about 3.8%.
hERG rescue: compounds protecting human hERG from proarrhythmic drug block | actives 0.51% (n = 310,000) | AID 1511 | CHO-hERG, FluxOR thallium flux, dofetilide IC70 present | activation (rescue from dofetilide block), less the hit threshold, % at 10 µM | Q12809;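 active = activation above the mean of controls blocked by dofetilide plus 5 SD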;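 note: thallium influx through hERG after potassium depolarization seen as dye fluorescence rise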
Target sequence (Q12809 whole entry, looked up): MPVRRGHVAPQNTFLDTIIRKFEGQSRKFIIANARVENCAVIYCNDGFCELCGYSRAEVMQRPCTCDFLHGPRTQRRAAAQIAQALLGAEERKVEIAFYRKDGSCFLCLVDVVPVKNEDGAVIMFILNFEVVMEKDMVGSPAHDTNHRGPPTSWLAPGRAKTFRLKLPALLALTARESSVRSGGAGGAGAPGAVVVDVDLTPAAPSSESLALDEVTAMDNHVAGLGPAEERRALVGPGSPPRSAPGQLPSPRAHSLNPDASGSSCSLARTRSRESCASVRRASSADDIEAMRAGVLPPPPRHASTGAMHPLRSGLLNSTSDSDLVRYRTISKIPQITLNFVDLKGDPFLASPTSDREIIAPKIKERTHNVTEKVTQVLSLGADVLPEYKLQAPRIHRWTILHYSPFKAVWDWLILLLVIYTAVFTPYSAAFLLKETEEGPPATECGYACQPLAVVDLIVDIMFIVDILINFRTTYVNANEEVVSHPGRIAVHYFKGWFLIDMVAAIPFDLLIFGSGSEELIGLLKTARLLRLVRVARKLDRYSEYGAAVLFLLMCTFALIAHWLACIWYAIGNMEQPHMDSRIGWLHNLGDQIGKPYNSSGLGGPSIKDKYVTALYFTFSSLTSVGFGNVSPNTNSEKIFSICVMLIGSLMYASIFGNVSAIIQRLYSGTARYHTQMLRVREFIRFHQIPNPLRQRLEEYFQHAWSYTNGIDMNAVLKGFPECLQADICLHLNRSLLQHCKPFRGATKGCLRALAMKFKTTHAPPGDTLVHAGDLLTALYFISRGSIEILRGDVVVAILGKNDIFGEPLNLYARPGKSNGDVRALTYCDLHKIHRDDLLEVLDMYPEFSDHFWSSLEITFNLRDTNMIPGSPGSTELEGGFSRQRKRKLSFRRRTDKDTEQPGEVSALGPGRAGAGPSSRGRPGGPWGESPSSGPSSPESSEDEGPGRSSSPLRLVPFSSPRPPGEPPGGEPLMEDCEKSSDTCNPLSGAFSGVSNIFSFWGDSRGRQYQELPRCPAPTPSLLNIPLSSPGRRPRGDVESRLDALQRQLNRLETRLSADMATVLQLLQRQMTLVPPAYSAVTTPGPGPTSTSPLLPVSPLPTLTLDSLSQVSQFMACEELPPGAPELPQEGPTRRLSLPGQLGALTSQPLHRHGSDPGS
Kir21 inh: inhibitors of mouse Kir2.1 inward-rectifier potassium channel. B-score at 10 µM. HEK293-Kir2.1, FluxOR thallium flux fluorescence; stronger effect = lower value. AID 1672. P35561. actives 0.85% (n = 310,000);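 active = fluorescence ratio B-score at or below minus 3 SD of library scores, with starting-brightness B-score within 2 SD, cut at about -4.2 in these data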;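 note: channel flux triggered by added potassium and thallium sulfate stimulus; B-score of peak minus minimum fluorescence over baseline after thallium stimulus; more negative B-score means stronger Kir2.1 block with less thallium influx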
KCNK9 block: human KCNK9 channel inhibition | HEK293 KCNK9, FluxOR thallium flux fluorescence; stronger effect = lower value | actives 1.2% (n = 310,000) | B-score at 10 µM | Q9NPC2;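 active = ratio B-score over 3 SD below the library mean, with starting fluorescence within 5 SD of its mean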;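 note: negative B-score means less thallium flux so channel inhibition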
KCNQ1 inh: blocks the human KCNQ1 potassium channel. P51787. CHO-K1 KCNQ1, FluxOR thallium flux fluorescence; stronger effect = higher value. B-score at 10 µM. actives 1.3% (n = 310,000);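 active = compounds whose thallium flux B-score, printed positive for inhibition, exceeds three library SD while starting fluorescence stays within three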;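 note: channel opened by potassium depolarization with thallium stimulus after 20 min compound exposure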
KCNK3 block: human KCNK3 channel inhibition, primary screen. actives 0.84% (n = 340,000). AID 602410. B-score at 10 µM. O14649. CHO-KCNK3 thallium flux, FluxOR fluorescence; stronger effect = lower value;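 active = B-score under library mean minus 4 SD, starting fluorescence ratio at most library mean plus 5 SD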;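 note: more negative B-score means stronger inhibition of thallium flux through KCNK3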
KCNQ1 act: potentiators or activators of human KCNQ1 potassium channel; actives 0.35% (n = 310,000); AID 2648; CHO-K1 KCNQ1, thallium flux FluxOR fluorescence; stronger effect = higher value; B-score at 10 µM;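 active = fluorescence ratio B-score, a plate-corrected score, at least three library SD, with initial intensity B-score within 5 SD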
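Assay system: stable KCNQ1 CHO-K1 line; medium: assay buffer, equal DMSO in all wells; timing: 90 min dye loading and 20 min compound exposure, both at room temperature; technique: kinetic FluxOR thallium fluorescence, 10-s 1-Hz baseline, 110-s post-stimulus read; read-out basis: B score of baseline-normalized fluorescence ratio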
KCNK9 inh conf: human KCNK9 inhibitor confirmation | shares compounds with KCNK9 block | HEK293 KCNK9 cells, FluxOR thallium flux fluorescence | inhibition, % at 10 µM | actives 43% (n = 4,900);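 active = thallium signal inhibited by more than 5 SD of the compound-free buffer control wells, on both duplicate plates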
Kir21 sel: tests whether KCNK9 modulators also affect mouse Kir2.1. shares compounds with KCNK9 block. Kir2.1 cells, FluxOR thallium flux fluorescence. inhibition, % at 10 µM. actives 4% (n = 4,900). AID 492993;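 active = thallium signal drop more than 5 SD beyond the mean of the no-compound control wells, seen in both duplicate plates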;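 note: signal is fluorescence rise after thallium addition divided by baseline fluorescence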
HEK293 Tl ctr: second counter-screen for KCNK9 modulators: effect in non-induced cells | actives 40% (n = 4,900) | non-induced KCNK9-HEK293, FluxOR thallium flux | shares compounds with KCNK9 block | AID 492997 | inhibition, % at 10 µM;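 active = thallium signal drop beyond 5 SD of the untreated control mean, on both duplicate plates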
KCNK3 inh conf: human KCNK3 channel inhibition, confirmation assay; shares compounds with KCNK3 block; CHO-KCNK3 thallium flux, FluxOR fluorescence; 0% buffer, 100% carvedilol maximal block; ratio percent of control, % at 10 µM; actives 99% (n = 2,400); AID 651638;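 active = ratio percent of control, averaged over triplicates, above buffer control mean plus 5 SD, cut at about 64% in these data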;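 note: ratio is the fluorescence rise from min to max over baseline after thallium stimulus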
KCNK3 uninduced: activity in cells without induced KCNK3 expression; shares compounds with KCNK3 block; non-induced KCNK3 parental cells, FluxOR thallium flux; stronger effect = lower value; thallium flux ratio (lower = more inhibition) at 10 µM; actives 40% (n = 2,400);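 active = thallium flux ratio, averaged over three wells, more than 5 SD below the buffer control mean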;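 note: host cells are CHO cells without KCNK3 induction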
Numbers stand for hits; 0 = inactive; - = not tested or not shown.

SMILES	hERG rescue	Kir21 inh	KCNK9 block	KCNQ1 inh	KCNK3 block	KCNQ1 act	KCNK9 inh conf	Kir21 sel	HEK293 Tl ctr	KCNK3 inh conf	KCNK3 uninduced
COc1ccc(C2Nc3ccccc3C(=O)N2NS(=O)(=O)c2ccccc2)cc1 (stereo not given)	0	0	0	0	0	0	-	-	-	-	-
Cc1c(N=C2N=C(NC(=O)c3cccs3)c3ccccc32)c(=O)n(-c2ccccc2)n1C	0	0	-9.2	0	-9.9	0	56%	0	56%	141	0.1
CC(=O)Nc1cccc(-c2cc(-c3c(Cl)cccc3Cl)no2)c1	0	0	-11	0	-15	0	54%	0	39%	109	0.15
Cn1cccc1C(=O)NC(=O)COC(=O)c1ccc(O)cc1	0	0	0	0	0	0	-	-	-	-	-
N#CC1=C(N)C(C#N)(C#N)C(c2cccnc2)C2CC(c3ccccc3)CC=C12 (stereo not given)	0	0	0	0	0	0	-	-	-	-	-
Cc1nc(N2CCC(C)CC2)c2c(C)c(C(=O)Nc3cccc(C(F)(F)F)c3)sc2n1	0	0	0	13	-9.4	0	0	0	30%	126	0.13
CCOC(=O)C1=C(CSc2nc(CC)c(C)cc2C#N)OC(N)=C(C#N)C1c1ccc(OC)cc1 (stereo not given)	0	0	-9.7	0	-9.2	0	54%	0	45%	112	0.15
COc1cc(NC(=O)CN2C(=O)COc3ccc(S(=O)(=O)N4CCCC4)cc32)cc(OC)c1	0	0	-11	0	-11	0	52%	0	30%	105	0
COc1ccc(CCNS(=O)(=O)c2ccc(Br)s2)cc1	0	0	-9.2	0	-9.4	0	76%	0	34%	116	0
Cc1ccc(OCCn2cnc3cc([N+](=O)[O-])ccc3c2=O)cc1	0	0	0	0	0	0	0	0	0	-	-
O=C(Nc1cccc(NC(=O)c2c(F)cccc2F)n1)c1c(F)cccc1F	0	0	-11	0	-11	8	50%	0	30%	101	0
COc1ccc(C(=O)C2CCCN(C(=O)CCc3scnc3C)C2)c(C)c1 (stereo not given)	0	0	0	0	0	0	0	0	0	-	-
COc1ccc(-c2nc(-c3ccc(O)cc3O)cs2)cc1OC	0	0	-13	0	-12	0	50%	0	0	124	0
CNC(=O)Nc1cccc(-c2cc(-c3c(Cl)cccc3Cl)no2)c1	0	0	-15	0	-17	0	54%	0	44%	122	0.16
CCN(CC)C(=O)CSc1nc2sc3c(c2c(=O)n1-c1ccc(C)cc1)CC(C)(C)SC3	0	0	0	0	-17	0	0	0	26%	121	0.14
CCCCOc1ccc(C(=O)N/N=C/c2cn[nH]c2-c2ccc(OC)c(OC)c2)cc1	0	0	0	0	0	0	-	-	-	-	-
CCn1c2c(c(=N)c3c1CCC3)CCC2	0	0	0	0	0	0	-	-	-	-	-
CCOc1cccc(CNc2ccc(O)cc2)c1OCc1ccc(Cl)cc1Cl	0	0	0	0	0	0	-	-	-	-	-
CCOC(=O)N1CCc2c(sc3c2c(=O)n(Cc2ccccc2)c(=O)n3Cc2ccccc2F)C1	0	0	0	0	0	0	0	0	0	-	-
C[C@H](NC(=O)c1ccccc1Cl)C(=O)OC(C(=O)Nc1cc(C(F)(F)F)ccc1Cl)c1ccccc1 (stereo not given in full)	0	0	-18	0	-11	0	68%	0	40%	108	0
CCCCCCCCCCOC(=O)Cn1c(COc2cccc(C)c2)[n+](C)c2ccccc21	0	-13	-14	0	-10	0	64%	64%	0	100	0
COc1ccccc1N1CCN(C(=O)CSc2nc3ccccc3nc2N2CCC(C)CC2)CC1	0	0	0	0	0	0	0	0	0	-	-
CCCc1cc(C(=O)Cc2ccc(F)cc2)c(O)cc1O	0	0	-10	0	-8.8	0	60%	0	38%	108	0
CCOC(=O)c1nn(-c2cccc(OC)c2)c(-c2ccccc2)c1C(=O)c1ccccc1	0	0	-10	0	-9.3	0	50%	0	0	113	0.14
COc1cccc(OC)c1OCCCCc1c(C)n[nH]c1C	0	0	0	0	0	0	-	-	-	-	-
SMILES	hERG rescue	Kir21 inh	KCNK9 block	KCNQ1 inh	KCNK3 block	KCNQ1 act	KCNK9 inh conf	Kir21 sel	HEK293 Tl ctr	KCNK3 inh conf	KCNK3 uninduced
CC(C)S(=O)(=O)c1csc(NC(=O)Nc2cc(Cl)ccc2Cl)c1Cl	0	0	-8.2	0	-11	0	54%	0	38%	139	0.14
CCOC(=O)C1=C(C)N(C)C(=O)NC1c1c(C)nn(-c2ccc(C)cc2)c1Cl (stereo not given)	0	0	0	0	0	0	0	0	0	-	-
Cc1ccc(C)c(CN2CCCN(Cc3cc(C)ccc3C)S2(=O)=O)c1	0	0	-19	0	-11	0	76%	0	41%	87	0
Cc1nn(S(=O)(=O)c2cccs2)c(C)c1Sc1ccc([N+](=O)[O-])cc1	0	0	-11	0	-12	0	54%	0	28%	120	0.16
CCCCC(=O)Nc1cccc(-c2csc(-c3ccccc3)n2)c1	0	0	-10	9	-10	0	50%	0	30%	125	0.15
CC(C)CN(C(=O)CCC(=O)OCC(=O)NCCc1ccccc1)c1c(N)n(CC(C)C)c(=O)[nH]c1=O	0	0	0	0	0	0	-	-	-	-	-
COc1ccc(NC2CCCN(C(=O)CCOc3ccccc3)C2)cc1 (stereo not given)	0	0	0	0	0	0	0	0	0	-	-
CCCOc1ccccc1Cn1c(=O)oc2ccc(C)cc21	0	0	-10	0	-8.7	16	52%	0	46%	115	0
CCOC(=O)c1ccc(NC(=O)NNC(=O)CCc2ccc(OC)cc2)cc1	0	0	0	0	0	0	-	-	-	-	-
COc1ccc(C(O)(C2CCCCC2)C(CN2CCOCC2)c2ccccc2)cc1 (stereo not given)	0	0	0	0	0	0	-	-	-	-	-
CCN(c1ccccc1)S(=O)(=O)c1ccc(C(=O)Nc2cc(C)ccn2)cc1	-	-	-	-	0	-	-	-	-	-	-
Cn1ncc(C#N)c1/N=C/N(Cc1ccccc1)Cc1ccccc1	0	0	-15	0	-8.9	0	36%	0	29%	114	0.16
CCN1CC2=C(OC(N)=C(C#N)C2c2ccccc2)/C(=C\c2ccccc2)C1 (stereo not given)	0	0	-8.8	0	-8.9	0	29%	0	26%	105	0
